The source made the active and inactive calls. The calls are words filed in the database; no cut-off is given here.

Our source for the Activity and UI values is ChEMBL document CHEMBL6134766, “Design, synthesis, and evaluation of benzhydrylpiperazine-based novel dual COX-2/5-LOX inhibitors with anti-inflammatory and anti-cancer activity” (RSC Med Chem, 2025).

In data set [1] the test system is Rattus norvegicus. The data set can be described thus: Anti-inflammatory activity in carrageenan-induced paw edema Wistar rat model assessed as swelling thickness of paw at 10 mg/kg, po measured immediately by digital vernier caliper (reference value: 3.48 +/- 0.21 millimeter). The class given is functional.
The subject of data set [2] is Rattus norvegicus. Briefly: Anti-inflammatory activity in carrageenan-induced paw edema Wistar rat model assessed as swelling thickness of paw at 10 mg/kg, po measured after 1 hr by digital vernier caliper (reference value: 8.47 +/- 0.25 millimeter). Type of data set: functional.
For data set [3], the system named is Rattus norvegicus. Briefly: Anti-inflammatory activity in carrageenan-induced paw edema Wistar rat model assessed as swelling thickness of paw at 10 mg/kg, po measured after 2 hrs by digital vernier caliper (reference value: 8.65 +/- 0.53 millimeter). Type of data set: functional.
The subject of data set [4] is Rattus norvegicus. Briefly: Anti-inflammatory activity in carrageenan-induced paw edema Wistar rat model assessed as swelling thickness of paw at 10 mg/kg, po measured after 3 hrs by digital vernier caliper (reference value: 8.56 +/- 0.45 millimeter). The class given is functional.
Data set [5] has as its system Rattus norvegicus. Briefly: Anti-inflammatory activity in carrageenan-induced paw edema Wistar rat model assessed as swelling thickness of paw at 10 mg/kg, po measured after 4 hrs by digital vernier caliper (reference value: 8.36 +/- 0.78 millimeter). The class given is functional.
The test system of data set [6] is Rattus norvegicus. The data set can be described thus: Anti-inflammatory activity in carrageenan-induced paw edema Wistar rat model assessed as swelling thickness of paw at 10 mg/kg, po measured after 5 hrs by digital vernier caliper (reference value: 8.47 +/- 0.32 millimeter). The class given is functional.
Data set [7] has as its system Rattus norvegicus. The data set can be described thus: Anti-inflammatory activity in carrageenan-induced paw edema Wistar rat model assessed as swelling thickness of paw at 10 mg/kg, po measured after 6 hrs by digital vernier caliper (reference value: 8.33 +/- 0.42 millimeter). Type of data set: functional.
For data set [8], the system named is Rattus norvegicus. The data set can be described thus: Anti-inflammatory activity in carrageenan-induced paw edema Wistar rat model assessed as decrease in IL-6 level in paw tissue at 10 mg/kg, po measured for 6 hrs by ELISA. Type of data set: functional, organism-based. The method, boiled down: (§1)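 Paw tissue taken from carrageenan-edema rats dosed orally at 5, 10 or 20 mg kg−1. Tissue rinsed in PBS pH 7.4, minced, homogenized, filtered and centrifuged at 2000 rpm for 20 min at 4 °C. Supernatant assayed by ELISA for PGE2, IL-6, TNF-α and IL-10. Data as mean ± SD.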

The subject of data set [9] is Rattus norvegicus. The data set can be described thus: Anti-inflammatory activity in carrageenan-induced paw edema Wistar rat model assessed as decrease in TNF-alpha level in paw tissue at 10 mg/kg, po measured for 6 hrs by ELISA. The class given is functional, organism-based. The method, boiled down:
as §1

For data set [10], the system named is Rattus norvegicus. The data set can be described thus: Anti-inflammatory activity in carrageenan-induced paw edema Wistar rat model assessed as increase in IL-10 level in paw tissue at 10 mg/kg, po measured for 6 hrs by ELISA. The class given is functional, organism-based. Put shortly:
as §1

The nature of data set [11]: Toxicity in fasting Wistar rat assessed as ulcer score at 10 mg/kg, po via gavage treated for 3 days consecutively by H and E staining based analysis (reference value: 0). The class given is organism-based. The note with it: in vivo, 72 h, time 3 day. The method, boiled down: (§2)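 Fasted rats, n = 6/group, gavaged once daily for 3 days in 0.3% Na CMC (vehicle control 0.3% CMC); killed under anaesthesia 6 h after day-3 dose; stomachs saline-washed, mucosa examined with hand lens; ulcer score, index and % ulceration by reported scoring; some stomachs formalin-fixed, H&E stained.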

Data set [12] in a line: Toxicity in fasting Wistar rat assessed as ulcer index at 10 mg/kg, po via gavage treated for 3 days consecutively by H and E staining based analysis (reference value: 0). The note with it: in vivo, 72 h, time 3 day. The class given is organism-based. The method, boiled down: as §2
A short description of data set [13]: Toxicity in fasting Wistar rat assessed as ulceration at 10 mg/kg, po via gavage treated for 3 days consecutively by H and E staining based analysis (reference value: 0 %). Type of data set: organism-based. The note with it: in vivo, 72 h, time 3 day. Put shortly: as §2
Data set [14] has as its system Gastric mucosa. Briefly: Antioxidant activity in gastric mucosal tissue in Wistar rat assessed as increase in GSH level at 10 mg/kg, po. Type of data set: functional, organism-based. The method, boiled down: (§3)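 Fasted rats (n = 6/group) gavaged once daily for 3 days in 0.3% Na CMC and sacrificed 6 h after the final dose. Randomly chosen stomachs homogenized in cold PBS pH 7.4 and centrifuged at 1000 rpm for 10 min at 4 °C. Supernatant protein measured by Bradford assay; GSH and nitrate then measured by reported methods.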

Data set [15] has as its system Gastric mucosa. Briefly: Antioxidant activity in gastric mucosal tissue in Wistar rat assessed as increase in SOD level at 10 mg/kg, po. The class given is functional, organism-based. The method, boiled down:
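Gastric tissue from fasted rats (dosed orally once daily for 3 days in 0.3% Na CMC) homogenized in cold PBS pH 7.4, centrifuged 1000 rpm, 10 min, 4 °C; protein by Bradford; SOD measured in supernatant per reported procedure.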

The test system of data set [16] is Gastric mucosa. Briefly: Antioxidant activity in gastric mucosal tissue in Wistar rat assessed as decrease in nitrite level at 10 mg/kg, po. The class given is functional, organism-based. The method, boiled down: as §3
Data set [17] is described as follows: Toxicity in Wistar rat assessed as change in serum ALT level at 10 mg/kg, po. The class given is organism-based. The note with it: in vivo. Put shortly: (§4)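 Rats dosed orally in 0.3% Na CMC; retro-orbital blood clotted at room temperature, serum separated at 2000 rpm, 20 min, 4 °C; ALT, AST, creatinine and urea by commercial kits; n = 6 per group, mean ± SD; Tukey test after repeated-measures one-way ANOVA.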

Data set [18] in a line: Toxicity in Wistar rat assessed as change in serum AST level at 10 mg/kg, po. Type of data set: organism-based. The note with it: in vivo. The method, boiled down:
as §4

A short description of data set [19]: Toxicity in Wistar rat assessed as change in serum creatinine level at 10 mg/kg, po. The class given is organism-based. The note with it: in vivo. The method, boiled down: as §4
Data set [20] can be described thus: Toxicity in Wistar rat assessed as change in serum urea level at 10 mg/kg, po. The class given is organism-based. The note with it: in vivo. The method, boiled down: as §4
Data set [21] concerns Rattus norvegicus. Briefly: Analgesic activity in acetic acid-induced pain Wistar rat model assessed as number of writhing at 10 mg/kg, po pretreated for 30 mins followed by acetic acid treatment measured for 30 mins by writhing test (reference value: 40.33 +/- 3.01). The class given is functional. The note with it: time 60 min, 1 h.

Regarding `COc1ccc2c(c1)c(CC(=O)O)c(C)n2C(=O)c1ccc(Cl)cc1` [INDOMETHACIN], the Activity amounted to 3.37 mm in the data set on Rattus norvegicus [1]; 3.74 mm in the data set on Rattus norvegicus [2]; 3.73 mm with Rattus norvegicus [3]; 3.38 mm in the data set with Rattus norvegicus [4]; 3.14 mm with Rattus norvegicus [5]; 3.17 mm in the data set with Rattus norvegicus [6]. Besides, the Activity in the data set on Rattus norvegicus [7] is reported as 3.29 mm; in data set [11], 3.041; in data set [13], 100%; in data set [17] it was “Toxic”; in data set [18] it was “Toxic”; in [19] it was “Toxic”. In addition, the results for the Activity result (in data set [20]; in the data set with Rattus norvegicus [21]) were “Toxic” and 16.5, respectively. For the same compound, the outcome in the data set on Rattus norvegicus [8], in the data set on Rattus norvegicus [9], in the data set on Rattus norvegicus [10], in the data set with Gastric mucosa [14], in the data set on Gastric mucosa [15] and with Gastric mucosa [16] was Active. The UI in data set [12] came to 304.16.
